In PMC6736640 (ACS chemical neuroscience, 2018):

Target: Asyn fibrils (Homo sapiens, UniProt P37840)
Experiment: Radioligand competition binding on Asyn fibrils with [3H]1
Method in brief: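 Recombinant human Asyn fibrils at 150 nM incubated with 2 nM [3H]1 and test compound (1–1000 nM) in 30 mM Tris-HCl pH 7.4 with 0.1% BSA for 2 h at 37 °C. Bound ligand separated by vacuum filtration through 1.0 μm glass fiber filters, washed three times with cold buffer, and counted by scintillation after overnight incubation. Triplicates. EC50 from sigmoidal fit; Ki = EC50/(1+[radioligand]/Kd).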

Kd: 47 nM
Compound: COc1ccc(/C=C/c2cc(-c3nccs3)on2)cc1 [compound 1, (E)-3-(4-methoxystyryl)-5-(thiazol-2-yl)isoxazole]
